From ChEMBL document CHEMBL4270536, “Preparation, characterisation and biological evaluation of new N-phenyl amidobenzenesulfonates and N-phenyl ureidobenzenesulfonates inducing DNA double-strand breaks. Part 3. Modulation of ring A” (Eur J Med Chem, 2018) come the findings set out here.

Assay [1] has as its system M21. The assay is described as follows: Cell cycle arrest in human M21 cells assessed as accumulation at G0/G1 phase at 1.8 uM after 24 hrs by DAPI staining based flow cytometry relative to control. It counts as functional. Summed up:
(§1)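 Flow cytometry in M21 cells seeded in six-well plates, allowed 24 h, then exposed 24 h to drug (2- or 5-fold IC50); DMSO 0.5% control. Trypsinized, PBS-washed, fixed in ice-cold EtOH, stained with 2 mg/mL DAPI in PBS; sub-G1, G0/G1, S and G2/M fractions measured on LSR II cytometer.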

The test system of assay [2] is M21. The experiment in a line: Cell cycle arrest in human M21 cells assessed as accumulation at sub-G1 phase at 1.8 uM after 24 hrs by DAPI staining based flow cytometry relative to control. It is filed as functional. Summed up: as §1
For assay [3], the system named is M21. The assay is described as follows: Cell cycle arrest in human M21 cells assessed as accumulation at S phase at 1.8 uM after 24 hrs by DAPI staining based flow cytometry relative to control. It counts as functional. Summed up:
as §1

For the next assay, the system named is HT-1080. The experiment in a line: Antiproliferative activity against human HT1080 cells after 48 hrs by SRB assay. It is filed as functional, cell-based. Particulars: HT-1080, 48 h. Summed up:
(§2)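 Cells grown in DMEM with 5% FBS at 37 C; seeded per well at 2.5 x 10^3 (HT-1080), 4.0 x 10^3 (HT-29), 3.0 x 10^3 (M21) or 2.5 x 10^3 (MCF7). Drugs from 40 mM DMSO stock, serial dilutions, final 100 µM to 78 nM, DMSO <0.5%.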
(The SRB assay estimates cell density from bound dye.)

In another assay the test system is MCF7. The experiment in a line: Antiproliferative activity against human MCF7 cells after 48 hrs by SRB assay. It counts as functional, cell-based. The settings on record: MCF7, 48 h. Summed up: as §2
Assay [4] has as its system M21. The assay is described as follows: Cell cycle arrest in human M21 cells assessed as accumulation at G2/M phase at 1.8 uM after 24 hrs by DAPI staining based flow cytometry relative to control. It is filed as functional. Summed up:
as §1
A general note: In flow cytometry, cells or beads pass a laser one at a time.

Assay [5] in a line: Alkylating activity at DNA (unknown origin) after 90 mins by colorimetric NBP assay relative to chlorambucil. It counts as functional. The gist of the method: (§3)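 NBP alkylation kinetics (Bardos colorimetric method): 400 nmol drug in 1 mL ethanol mixed with 1 mL NBP (10% v/v in 95% ethanol), 1 mL 50 mM acetate buffer pH 4.3 and 1 mL ethanol, kept on ice, then heated at 80 C in shaking water bath; stopped on ice 5 min after 0, 30, 60, 90 min. Rate constant from linear regression of absorbance curve; chlorambucil as positive control.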

The test system of assay [6] is M21. The assay is described as follows: Cell cycle arrest in human M21 cells assessed as accumulation at G0/G1 phase at 2 times IC50 after 24 hrs by DAPI staining based flow cytometry relative to control.
The subject of assay [7] is M21. The assay is described as follows: Induction of DNA damage in human M21 cells assessed as increase in gammaH2Ax level at 5 times IC50 after 24 hrs by immunofluorescence based epifluorescence microscopy. It counts as functional, cell-based. Summed up: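 M21 cells (1 x 10^5) on fibronectin-coated (5 µg/mL, 1 h, 37 C) cover slides, 24 h attachment, then drug for 24 h; DMSO 0.25% in medium as control. Fixed with 3.7% formaldehyde, permeabilized with 0.1% saponin/3% BSA, mouse anti-H2AX pS139 (1:8000), DAPI nuclear stain; γH2AX foci imaged by epifluorescence microscopy.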

Assay [8] has as its system M21. The experiment in a line: Cell cycle arrest in human M21 cells assessed as accumulation at G2/M phase at 2 times IC50 after 24 hrs by DAPI staining based flow cytometry relative to control.
The test system of assay [9] is M21. The experiment in a line: Cell cycle arrest in human M21 cells assessed as accumulation at S phase at 2 times IC50 after 24 hrs by DAPI staining based flow cytometry relative to control.
The test system of a further assay is HT-29. The experiment in a line: Antiproliferative activity against human HT-29 cells after 48 hrs by SRB assay. It is filed as functional, cell-based. Particulars: HT-29, 48 h. The gist of the method:
as §2

In assay [10] the test system is M21. The experiment in a line: Antiproliferative activity against human M21 cells after 48 hrs by SRB assay. It is filed as functional, cell-based. Particulars: M21, 48 h. The gist of the method:
as §2

Assay [11] in a line: Alkylating activity at DNA (unknown origin) after 90 mins by colorimetric NBP assay. It counts as functional. Summed up: as §3
The subject of assay [12] is M21. The experiment in a line: Cell cycle arrest in human M21 cells assessed as accumulation at sub-G1 phase at 2 times IC50 after 24 hrs by DAPI staining based flow cytometry relative to control.

The structures appear in SMILES notation. The source made the active and inactive calls. The calls are words filed in the database; no cut-off is given here.

Usually IC50 stands for the concentration at which inhibition is half-maximal. A low value points to inhibition by little substance. Turning to `CC[C@@]1(O)C(=O)OCc2c1cc1n(c2=O)Cc2cc3c(CN(C)C)c(O)ccc3nc2-1` [TOPOTECAN], the Activity is on record as 45.2% in the assay on M21 [1], 0.1% with M21 [2], 31.9% in the assay with M21 [3] and 22.8% in the assay on M21 [4]. The IC50 with HT-1080 turned out to be 500 nM; in the assay with MCF7, 200 nM.

As to `CCCNC(=O)Nc1ccc(S(=O)(=O)Oc2ccccc2I)cc1`, the fold change (FC) in [5] was found to be 13. Besides, the Activity amounted to 62.6% in the assay on M21 [6], 10.7% in the assay on M21 [8], 26.6% in the assay with M21 [9] and 0.1% in the assay on M21 [12]. The outcome in the assay with M21 [7] was Active. Moreover, the IC50 was 700 nM in the assay with HT-1080, 2900 nM in the assay on MCF7, 6800 nM in the assay with HT-29 and 5400 nM in the assay with M21 [10]. The K in [11] amounted to 0.4 ×10⁻³ /s.

For the compound `CCNC(=O)Nc1ccc(S(=O)(=O)Oc2ccccc2I)cc1`, the fold change (FC) in assay [5] was found to be 42. Besides, the Activity in the assay on M21 [6] is on record as 67.6%; with M21 [8], 8.7%; in the assay on M21 [9], 23.4%; with M21 [12], 0.3%. Moreover, the result with M21 [7] was Active. The IC50 in the assay on HT-1080 is 140 nM; in the assay with MCF7 it was 1100 nM; in the assay on HT-29, 5300 nM; with M21 [10], 5600 nM. This compound gave a K in [11] of 0.12 ×10⁻³ /s.
